The source made the active and inactive calls. The rule behind the calls is not given here.
Experiments:
[1] = target: T1, Phosphatidylinositol 3,4,5-trisphosphate 5-phosphatase 2 (Mus musculus) (UniProt Q6P549); assay: Inhibition of SHIP2 in mouse 3T3L1 cells assessed as reduction of TNF-alpha induced decrease in insulin-stimulated Akt phosphorylation at Thr308 at 10 uM treated for 15 mins after TNF alpha challenge for 16 hrs and prior to insulin stimulation measured after 2 hrs by Western blot analysis; format: cell-based; conditions: 3T3-L1
T1 sequence (whole entry): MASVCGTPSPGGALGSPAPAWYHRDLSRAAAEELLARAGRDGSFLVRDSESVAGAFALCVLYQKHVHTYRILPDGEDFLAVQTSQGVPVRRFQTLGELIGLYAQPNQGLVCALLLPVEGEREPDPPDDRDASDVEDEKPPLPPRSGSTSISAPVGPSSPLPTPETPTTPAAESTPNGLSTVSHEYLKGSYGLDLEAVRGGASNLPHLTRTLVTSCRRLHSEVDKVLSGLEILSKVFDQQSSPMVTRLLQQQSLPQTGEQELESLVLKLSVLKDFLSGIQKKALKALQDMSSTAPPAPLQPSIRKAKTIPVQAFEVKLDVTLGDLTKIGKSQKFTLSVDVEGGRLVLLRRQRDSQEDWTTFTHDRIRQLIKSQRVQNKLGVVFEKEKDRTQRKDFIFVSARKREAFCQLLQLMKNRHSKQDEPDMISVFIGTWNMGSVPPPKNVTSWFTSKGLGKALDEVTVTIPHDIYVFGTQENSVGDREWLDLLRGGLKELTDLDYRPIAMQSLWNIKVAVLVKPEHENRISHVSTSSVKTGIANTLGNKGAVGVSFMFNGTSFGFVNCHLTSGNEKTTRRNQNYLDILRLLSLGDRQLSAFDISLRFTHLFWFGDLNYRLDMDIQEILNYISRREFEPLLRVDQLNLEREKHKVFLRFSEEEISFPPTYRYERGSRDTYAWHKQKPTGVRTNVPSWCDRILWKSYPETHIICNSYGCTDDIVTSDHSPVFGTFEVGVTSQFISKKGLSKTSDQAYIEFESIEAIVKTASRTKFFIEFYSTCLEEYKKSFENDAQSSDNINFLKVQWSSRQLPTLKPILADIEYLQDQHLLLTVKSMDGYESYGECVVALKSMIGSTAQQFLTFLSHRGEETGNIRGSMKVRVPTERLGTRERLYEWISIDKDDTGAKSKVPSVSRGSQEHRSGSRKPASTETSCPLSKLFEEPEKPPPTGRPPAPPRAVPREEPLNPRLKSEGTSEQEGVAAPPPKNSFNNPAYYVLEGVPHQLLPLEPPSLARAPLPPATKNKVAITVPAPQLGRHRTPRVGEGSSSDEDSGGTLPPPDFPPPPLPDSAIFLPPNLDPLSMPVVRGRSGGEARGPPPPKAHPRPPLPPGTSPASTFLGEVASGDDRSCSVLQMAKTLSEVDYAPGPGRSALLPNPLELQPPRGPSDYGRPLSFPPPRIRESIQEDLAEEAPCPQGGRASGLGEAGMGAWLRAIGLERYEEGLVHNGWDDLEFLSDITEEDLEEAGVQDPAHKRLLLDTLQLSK
Summary of the method: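 3T3-L1 fibroblasts differentiated into adipocytes, then serum-starved 16 h with TNFα 20 ng/mL. Treated with compound 10 µM or 0.1% DMSO for 15 min, then stimulated with 17 nM insulin at 37 °C for 2 h. Cells lysed on ice at pH 7.5 and Thr308 phospho-Akt measured by western blot. Results given as fold change versus TNFα+insulin control. Mean ± SE.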

[2] = target: T2, Phosphatidylinositol 3,4,5-trisphosphate 5-phosphatase 2 (Rattus norvegicus) (UniProt Q9WVR3); assay: Inhibition of SHIP2 in TNF alpha-treated Sprague-Dawley rat cortical neuron assessed as potentiation of insulin-stimulated Akt phosphorylation at Thr308 at 10 uM treated for 15 mins after TNF alpha challenge for 3 days and prior to insulin stimulation measured after 5 mins by Western blot analysis relative to untreated control
T2 sequence (whole entry): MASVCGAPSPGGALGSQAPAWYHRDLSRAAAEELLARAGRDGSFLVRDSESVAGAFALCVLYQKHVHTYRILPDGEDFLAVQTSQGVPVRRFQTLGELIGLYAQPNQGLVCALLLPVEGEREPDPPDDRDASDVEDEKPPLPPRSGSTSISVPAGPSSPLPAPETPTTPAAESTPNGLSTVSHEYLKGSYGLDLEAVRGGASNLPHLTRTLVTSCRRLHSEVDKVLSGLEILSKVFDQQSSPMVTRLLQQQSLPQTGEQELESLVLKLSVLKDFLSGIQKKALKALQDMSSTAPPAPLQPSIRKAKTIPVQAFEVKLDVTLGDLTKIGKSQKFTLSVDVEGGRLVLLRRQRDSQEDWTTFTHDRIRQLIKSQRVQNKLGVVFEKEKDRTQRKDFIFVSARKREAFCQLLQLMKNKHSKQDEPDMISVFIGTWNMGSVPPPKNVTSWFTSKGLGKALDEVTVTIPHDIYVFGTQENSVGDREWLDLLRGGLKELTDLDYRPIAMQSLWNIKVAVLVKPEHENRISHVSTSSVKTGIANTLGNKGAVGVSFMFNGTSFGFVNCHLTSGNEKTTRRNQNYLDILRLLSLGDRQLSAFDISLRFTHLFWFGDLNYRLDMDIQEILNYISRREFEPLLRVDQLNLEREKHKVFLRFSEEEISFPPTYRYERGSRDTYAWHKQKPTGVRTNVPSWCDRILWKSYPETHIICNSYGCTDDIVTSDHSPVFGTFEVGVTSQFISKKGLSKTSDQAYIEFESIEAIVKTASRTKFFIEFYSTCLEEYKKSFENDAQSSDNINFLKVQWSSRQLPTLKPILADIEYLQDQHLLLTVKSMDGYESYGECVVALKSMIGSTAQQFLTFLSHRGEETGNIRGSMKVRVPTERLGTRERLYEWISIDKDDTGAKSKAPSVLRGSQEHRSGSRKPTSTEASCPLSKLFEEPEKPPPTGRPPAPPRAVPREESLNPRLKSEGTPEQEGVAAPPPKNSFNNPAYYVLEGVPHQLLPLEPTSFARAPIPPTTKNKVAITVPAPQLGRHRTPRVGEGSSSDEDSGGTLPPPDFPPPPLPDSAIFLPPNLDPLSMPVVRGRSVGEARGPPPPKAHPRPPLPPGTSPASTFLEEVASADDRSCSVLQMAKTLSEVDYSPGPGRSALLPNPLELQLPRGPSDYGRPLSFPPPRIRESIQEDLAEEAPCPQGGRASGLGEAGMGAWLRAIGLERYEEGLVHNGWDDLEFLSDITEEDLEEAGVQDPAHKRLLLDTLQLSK

Mus musculus [3] = assay: Antidiabetic activity in db/db mouse assessed as serum insulin level at 300 mg/kg, po bid for 12 to 13 days measured on day 12 to 13 (reference value: 7.30 +/-1.10 ng/ml); format: functional
Mus musculus [4] = assay: Toxicity in C57BL/6J mouse assessed as epididymal white adipose tissue weight at 300 mg/kg, po bid for 12 to 13 days measured on day 15 (reference value: 0.03 +/-0.0 gms); format: organism-based; parameters: dose 300 mg/kg, route oral; conditions: in vivo
Mus musculus [5] = assay: Toxicity in C57BL/6J mouse assessed as serum insulin level at 300 mg/kg, po bid for 12 to 13 days measured on day 15 (reference value: 0.25 +/-0.11 ng/ml); format: organism-based; parameters: dose 300 mg/kg, route oral; conditions: in vivo

SMILES: O=C(Cc1c(F)cccc1F)Nc1cc(OCc2ccc(Cl)cc2)ccn1
- inhibition [1]: Active
- fold change (FC) [2]: 2.2
- Activity (Mus musculus [3]): 6.86 ng/mL
- Activity (Mus musculus [4]): 0.02 g
- Activity (Mus musculus [5]): 0.21 ng/mL

SMILES: C[C@H](NC(=O)c1sccc1OCc1ccc(Cl)cc1)c1ccccc1
- fold change (FC) [2]: 1.5
- Activity (Mus musculus [3]): 9.95 ng/mL
- Activity (Mus musculus [4]): 0.02 g
- Activity (Mus musculus [5]): 0.1 ng/mL
